In ChEMBL document CHEMBL2434961, “Development of 3-phenyl-4,5,6,7-tetrahydro-1H-pyrazolo[4,3-c]pyridine derivatives as novel Mycobacterium tuberculosis pantothenate synthetase inhibitors” (Eur J Med Chem, 2013):
Values after ≈ are worked out from the molar mass of the structure shown.

Experiments:
[1] = Cytotoxicity against mouse RAW264.7 cells assessed as inhibition of cell viability at 50 uM after 72 hrs by MTT assay relative to control; format: cell-based; conditions: read-out: INH
Method in brief: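 RAW 264.7 mouse macrophage cells exposed to compound at 50 µM for 72 h. Viability assessed by cellular conversion of MTT to formazan.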

[2] = molecular target: T1, Pantothenate synthetase (Mycobacterium tuberculosis) (UniProt P9WIL5); assay: Inhibition of Mycobacterium tuberculosis pantothenate synthetase cloned in Escherichia coli BL21 (DE3) using ATP, beta-alanine, pantoic acid as substrate assessed as NAD+ production at 100 uM measured every 12 secs for 120 secs by spectrophotometric analysis relative to control
T1 sequence (whole entry): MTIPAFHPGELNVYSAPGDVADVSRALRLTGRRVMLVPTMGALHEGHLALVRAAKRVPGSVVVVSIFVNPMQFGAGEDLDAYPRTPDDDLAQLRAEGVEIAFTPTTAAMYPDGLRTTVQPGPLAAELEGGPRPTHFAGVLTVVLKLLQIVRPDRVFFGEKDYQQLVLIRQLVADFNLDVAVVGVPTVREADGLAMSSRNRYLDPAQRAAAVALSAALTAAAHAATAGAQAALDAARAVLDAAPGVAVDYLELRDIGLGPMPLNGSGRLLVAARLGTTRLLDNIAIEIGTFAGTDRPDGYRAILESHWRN
Method in brief: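 Coupled assay linking AMP from β-alanine plus pantoate condensation to NADH oxidation via myokinase, pyruvate kinase and lactate dehydrogenase. Mix held NADH, pantoic acid, β-alanine, ATP, phosphoenolpyruvate and MgCl₂ in buffer; compound (100 µM) added; reaction started with PS. A340 read every 12 s for 120 s. % inhibition = 100 × (1 − (compound rate − background)/(full rate − background)).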

[3] = system: Mycobacterium tuberculosis; assay: Antibacterial activity against Mycobacterium tuberculosis H37Rv ATCC 27294 assessed as growth inhibition after 28 days by agar dilution method; format: functional; conditions: H37Rv ATCC 27294, 672 h
Method in brief: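 Two-fold serial dilutions incorporated into Middlebrook 7H11 agar with OADC, final 50 to 0.78 µg/mL. Inoculum of 1 mg/mL (wet weight) in 0.05% Tween 80 saline, diluted 10⁻² to ~10⁷ cfu/mL. 5 µL spotted per tube, incubated at 37 °C for 28 days. MIC is the lowest concentration giving complete growth inhibition.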

Pantothenate synthetase [4] = molecular target: T2, Pantothenate synthetase (Mycobacterium tuberculosis, UniProt P9WIL5); assay: Inhibition of Mycobacterium tuberculosis pantothenate synthetase cloned in Escherichia coli BL21 (DE3) using ATP, beta-alanine, pantoic acid as substrate assessed as NAD+ production measured every 12 secs for 120 secs by spectrophotometric analysis
T2 sequence (P9WIL5 whole entry): T1 sequence (whole entry)
Method in brief: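 Same AMP-coupled NADH/A340 PS assay (NADH, pantoic acid, β-alanine, ATP, PEP, MgCl₂, myokinase, pyruvate kinase, LDH; reaction started with enzyme; read every 12 s for 120 s). IC₅₀ determined for compounds exceeding 60% inhibition at 100 µM, using rate-based % inhibition corrected for background.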

Pantothenate synthetase [5] = molecular target: T2, Pantothenate synthetase; assay: Binding affinity to Mycobacterium tuberculosis pantothenate synthetase

Compound | cytotoxicity at 72 h, 50 µM [1] | inhibition [2] | MIC [3] | IC50 (Pantothenate synthetase [4]) | Kd (Pantothenate synthetase [5])
Cc1ccc(S(=O)(=O)N2CCc3c(c(-c4ccccc4)nn3C(=O)c3ccccc3)C2)cc1 | 0% | 9% | 109 µM (≈ 50 µg/mL) |  | 
Cc1ccc(NC(=S)N2CCc3c(c(-c4ccccc4)nn3C(=O)c3ccccc3)C2)cc1 | 0% | 23.9% | > 110 µM |  | 
Cc1ccc(NC(=O)N2CCc3c(c(-c4ccccc4)nn3C(=O)c3ccccc3)C2)cc1 | 57.1% | 49.4% | 114 µM (≈ 49.8 µg/mL) |  | 
Cc1ccc(S(=O)(=O)N2CCc3c(c(-c4ccccc4)nn3C(=O)C3CCCCC3)C2)cc1 | 0% | 41.6% | 53.9 µM (≈ 25 µg/mL) |  | 
O=C(NCc1ccccc1)N1CCc2c(c(-c3ccccc3)nn2C(=O)c2ccccc2)C1 | 0.7% | 46.2% | 114 µM (≈ 49.8 µg/mL) |  | 
O=C(c1ccccc1)n1nc(-c2ccccc2)c2c1CCN(S(=O)(=O)c1cccs1)C2 | 6.8% | 48.7% | 55.6 µM (≈ 25 µg/mL) |  | 
O=C(c1ccccc1)n1nc(-c2ccccc2)c2c1CCN(S(=O)(=O)c1ccc(F)cc1)C2 | 0% | 77% | 54.2 µM (≈ 25 µg/mL) | 38.6 µM | 
O=C(Nc1ccc(Cl)cc1)N1CCc2c(c(-c3ccccc3)nn2C(=O)C2CCCCC2)C1 | 4% | 54.7% | 108 µM (≈ 50 µg/mL) |  | 
CC(C)NC(=O)N1CCc2c(c(-c3ccccc3)nn2C(=O)c2ccccc2)C1 | 10.6% | 40.9% | 129 µM (≈ 50 µg/mL) |  | 
C=CCNC(=S)N1CCc2c(c(-c3ccccc3)nn2C(=O)c2ccccc2)C1 | 6% | 41.7% | > 124 µM |  | 
CC(=O)c1ccc(NC(=O)N2CCc3c(c(-c4ccccc4)nn3C(=O)c3ccccc3)C2)cc1 | 12.8% | 43.7% | > 108 µM |  | 
O=C(C1CCCCC1)n1nc(-c2ccccc2)c2c1CCN(C(=S)NCc1ccccc1)C2 | 20.6% | 51.4% | 108 µM (≈ 49.5 µg/mL) |  | 
O=C(C1CCCCC1)n1nc(-c2ccccc2)c2c1CCN(S(=O)(=O)c1cccs1)C2 | 8.1% | 52% | 54.9 µM (≈ 25 µg/mL) |  | 
O=C(Nc1ccc([N+](=O)[O-])cc1)N1CCc2c(c(-c3ccccc3)nn2C(=O)C2CCCCC2)C1 | 14.9% | 50.8% | 52.8 µM (≈ 25 µg/mL) |  | 
CCOc1ccc(NC(=O)N2CCc3c(c(-c4ccccc4)nn3C(=O)C3CCCCC3)C2)cc1 | 4.9% | 48.5% | 106 µM (≈ 50 µg/mL) |  | 
O=C(C1CCCCC1)n1nc(-c2ccccc2)c2c1CCN(C(=S)Nc1ccc(F)cc1)C2 | 58.4% | 49.2% | 105 µM (≈ 48.7 µg/mL) |  | 
O=C(c1ccccc1)n1nc(-c2ccccc2)c2c1CCN(S(=O)(=O)c1ccc([N+](=O)[O-])cc1)C2 | 18.6% | 39.7% | 25.6 µM (≈ 12.5 µg/mL) |  | 
CCOc1ccc(NC(=O)N2CCc3c(c(-c4ccccc4)nn3C(=O)c3ccccc3)C2)cc1 | 0% | 47.2% | > 107 µM |  | 
CC(=O)c1ccc(S(=O)(=O)N2CCc3c(c(-c4ccccc4)nn3C(=O)C3CCCCC3)C2)cc1 | 11.5% | 39.2% | 50.8 µM (≈ 25 µg/mL) |  | 
O=C(C1CCCCC1)n1nc(-c2ccccc2)c2c1CCN(S(=O)(=O)c1ccc(F)cc1)C2 | 1.4% | 46.8% | 53.5 µM (≈ 25 µg/mL) |  | 
O=C(Nc1ccc(Cl)cc1)N1CCc2c(c(-c3ccccc3)nn2C(=O)c2ccccc2)C1 | 4.9% | 40.2% | 109 µM (≈ 50 µg/mL) |  | 
NNC(=O)c1ccncc1 [ISONIAZID] |  | 0% | 0.72 µM (≈ 0.0987 µg/mL) |  | 

Compound | cytotoxicity at 72 h, 50 µM [1] | inhibition [2] | MIC [3] | IC50 (Pantothenate synthetase [4]) | Kd (Pantothenate synthetase [5])
CC(=O)c1ccc(S(=O)(=O)N2CCc3c(c(-c4ccccc4)nn3C(=O)c3ccccc3)C2)cc1 | 5.3% | 78.5% | 51.5 µM (≈ 25 µg/mL) | 39.1 µM | 
O=C(C1CCCCC1)n1nc(-c2ccccc2)c2c1CCN(C(=S)Nc1ccc(Cl)cc1)C2 | 51.1% | 56.3% | 109 µM (≈ 52.2 µg/mL) |  | 
O=C(Nc1ccc(Br)cc1)N1CCc2c(c(-c3ccccc3)nn2C(=O)C2CCCCC2)C1 | 0% | 50.5% | 98.5 µM (≈ 50 µg/mL) |  | 
O=C(C1CCCCC1)n1nc(-c2ccccc2)c2c1CCN(C(=S)Nc1ccc([N+](=O)[O-])cc1)C2 | 0% | 47.3% | 53.5 µM (≈ 26.2 µg/mL) |  | 
COc1ccc(NC(=S)N2CCc3c(c(-c4ccccc4)nn3C(=O)c3ccccc3)C2)cc1 | 0% | 10.2% | 107 µM (≈ 50 µg/mL) |  | 
COc1ccc(NC(=O)N2CCc3c(c(-c4ccccc4)nn3C(=O)C3CCCCC3)C2)cc1 | 52.5% | 38.7% | 109 µM (≈ 50 µg/mL) |  | 
CC(C)(C)OC(=O)N1CCc2[nH]nc(-c3ccccc3)c2C1 |  |  | 26.7 µM (≈ 7.99 µg/mL) | 21.8 µM | 
O=C(NCc1ccccc1)N1CCc2c(c(-c3ccccc3)nn2C(=O)C2CCCCC2)C1 | 35.7% | 49.1% | 54.5 µM (≈ 24.1 µg/mL) |  | 
O=C(Nc1cccc2ccccc12)N1CCc2c(c(-c3ccccc3)nn2C(=O)C2CCCCC2)C1 | 4.1% | 50.9% | 52.2 µM (≈ 25 µg/mL) |  | 
O=C(c1ccccc1)n1nc(-c2ccccc2)c2c1CCN(C(=S)Nc1ccc(F)cc1)C2 | 0.5% | 43.5% | 110 µM (≈ 50 µg/mL) |  | 
O=C(c1ccccc1)n1nc(-c2ccccc2)c2c1CCN(C(=S)NCc1ccccc1)C2 | 0% | 52.1% | 110 µM (≈ 50 µg/mL) |  | 
O=C(C1CCCCC1)n1nc(-c2ccccc2)c2c1CCN(S(=O)(=O)c1ccc([N+](=O)[O-])cc1)C2 | 8.3% | 50.2% | 50.5 µM (≈ 25 µg/mL) |  | 
CC[C@@H](CO)NCCN[C@@H](CC)CO [ETHAMBUTOL] |  | 0% | 15.3 µM (≈ 3.12 µg/mL) |  | 
CC(=O)c1ccc(NC(=O)N2CCc3c(c(-c4ccccc4)nn3C(=O)C3CCCCC3)C2)cc1 | 22.5% | 51.4% | 108 µM (≈ 50.9 µg/mL) |  | 
O=C(Nc1ccc(Br)cc1)N1CCc2c(c(-c3ccccc3)nn2C(=O)c2ccccc2)C1 | 42% | 60.6% | 99.7 µM (≈ 50 µg/mL) | 82.1 µM | 
Cc1ccc(NC(=S)N2CCc3c(c(-c4ccccc4)nn3C(=O)C3CCCCC3)C2)cc1 | 27.8% | 50.5% | 51.1 µM (≈ 23.4 µg/mL) |  | 
O=C(c1ccccc1)n1nc(-c2ccccc2)c2c1CCN(C(=S)Nc1ccc(Cl)cc1)C2 | 0% | 37.7% | 106 µM (≈ 50 µg/mL) |  | 
O=C(Nc1cccc2ccccc12)N1CCc2c(c(-c3ccccc3)nn2C(=O)c2ccccc2)C1 | 4.7% | 89.8% | 48.8 µM (≈ 23.1 µg/mL) | 38.2 µM | 
O=C(Nc1ccc([N+](=O)[O-])cc1)N1CCc2c(c(-c3ccccc3)nn2C(=O)c2ccccc2)C1 | 0% | 95.7% | 26.7 µM (≈ 12.5 µg/mL) | 21.8 µM | 
Cc1ccc2c(c1)C=C(C(=O)NS(=O)(=O)c1cc3ccccc3o1)C2CC(=O)O (configuration not stated) |  |  |  |  | 1.8 µM
COc1ccc(NC(=S)N2CCc3c(c(-c4ccccc4)nn3C(=O)C3CCCCC3)C2)cc1 | 9.5% | 50.6% | 102 µM (≈ 48.3 µg/mL) |  | 
Cc1ccc(NC(=O)N2CCc3c(c(-c4ccccc4)nn3C(=O)C3CCCCC3)C2)cc1 | 15.1% | 40.8% | 56.5 µM (≈ 25 µg/mL) |  | 
